Test results taken from ChEMBL document CHEMBL4680069, “Itaconate is a covalent inhibitor of the Mycobacterium tuberculosis isocitrate lyase” (RSC Med Chem, 2021).
The source made the active and inactive calls. The calls are words filed in the database; no cut-off is given here.

Tests used:
[1] = Covalent inhibition of wild type N-terminal polyhis-tagged TEV protease cleavage site fused Mycobacterium tuberculosis ICL1 expressed in Escherichia coli BL21 (DE3) using DL-isocitrate as substrate measured after 1 hr by UV-Vis spectrophotometric analysis
Procedure, shortened: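 Recombinant ICL1 at 20 nM with 1 mM DL-isocitrate and 1 mM MgCl2 in 50 mM Tris pH 7.5. Includes 10 mM phenylhydrazine-HCl to trap product. Inhibitor tested at varying concentrations to give IC50. Four separate measurements; errors are standard deviations.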

[2] = test system: Mycobacterium tuberculosis; test: (§1) Binding affinity to wild type N-terminal polyhis-tagged TEV protease cleavage site fused Mycobacterium tuberculosis ICL1 expressed in Escherichia coli BL21 (DE3) assessed as covalent adduct formation at 1 mM measured after 5 hrs in presence of Mg2+ by LC-MS/MS analysis relative to control
[3] = Binding affinity to wild type N-terminal polyhis-tagged TEV protease cleavage site fused Mycobacterium tuberculosis ICL1 expressed in Escherichia coli BL21 (DE3) in presence of glyoxylate by NMR binding analysis
[4] = test system: Mycobacterium tuberculosis; test: (§2) Binding affinity to recombinant Mycobacterium tuberculosis CDC1551 ICL2 (Cys215-Arg233) expressed in Escherichia coli BL21 (DE3) LOBSTR assessed as covalent adduct formation at 1 mM incubated overnight in presence of Mg2+ followed by trypsin protease digestion by tandem mass spectrometry analysis; conditions: time 12.0 hrs
[5] = Binding affinity to wild type N-terminal polyhis-tagged TEV protease cleavage site fused Mycobacterium tuberculosis ICL1 expressed in Escherichia coli BL21 (DE3) in absence of Mg2+ by NMR binding analysis
[6] = test system: Mycobacterium tuberculosis; test: as §2, with “wild type N-terminal polyhis-tagged TEV protease cleavage site fused” for “recombinant”, “ICL1 (Ala170-Lys197)” for “CDC1551 ICL2 (Cys215-Arg233)”, “(DE3)” for “(DE3) LOBSTR”; conditions: time 12.0 hrs
[7] = test system: Mycobacterium tuberculosis; test: Binding affinity to wild type N-terminal polyhis-tagged TEV protease cleavage site fused Mycobacterium tuberculosis ICL1 expressed in Escherichia coli BL21 (DE3) assessed as compound-protein covalent adduct formation by measuring molecular mass at 1 mM after 12 hrs in presence of MgCl2 by LC-MS analysis
[8] = Binding affinity to wild type N-terminal polyhis-tagged TEV protease cleavage site fused Mycobacterium tuberculosis ICL1 expressed in Escherichia coli BL21 (DE3) in presence of Mg2+ and glyoxylate by NMR binding analysis
[9] = test system: Mycobacterium tuberculosis; test: Binding affinity to wild type N-terminal polyhis-tagged TEV protease cleavage site fused Mycobacterium tuberculosis ICL1 expressed in Escherichia coli BL21 (DE3) assessed as covalent adduct formation in presence of glyoxylate by NMR binding analysis
[10] = test system: Mycobacterium tuberculosis; test: as §1, with “1 min” for “5 hrs”, “Mg2+ and glyoxylate” for “Mg2+”
[11] = test system: Mycobacterium tuberculosis; test: Binding affinity to wild type N-terminal polyhis-tagged TEV protease cleavage site fused Mycobacterium tuberculosis ICL1 expressed in Escherichia coli BL21 (DE3) assessed as covalent adduct formation at 1 mM measured after 75 mins in presence of Mg2+ by LC-MS/MS analysis relative to control
[12] = Binding affinity to wild type N-terminal polyhis-tagged TEV protease cleavage site fused Mycobacterium tuberculosis ICL1 expressed in Escherichia coli BL21 (DE3) in presence of MgCl2 by NMR binding analysis
[13] = test system: Mycobacterium tuberculosis; test: Binding affinity to wild type N-terminal polyhis-tagged TEV protease cleavage site fused Mycobacterium tuberculosis ICL1 expressed in Escherichia coli BL21 (DE3) assessed as compound-protein covalent adduct formation at 1 mM in absence of Mg2+ by LC-MS analysis

With `O=C(O)C/C(=C\c1ccccc1)C(=O)O` the IC50 [1] was 2.6 mM.

For `O=C(O)/C=C(/CC(=O)O)C(=O)O`, the IC50 [1] was 5.2 mM.

With `C=C(CC(=O)OC)C(=O)OC` the IC50 [1] was > 10 mM.

In the case of `C/C=C(\CC(=O)OC)C(=O)OC`, the IC50 [1] is reported as > 10 mM.

For `C/C=C(\CC(=O)O)C(=O)O`, the IC50 [1] was 3.1 mM.

Work on `O=C(O)/C=C(\CC(=O)O)C(=O)O` [ACONITIC ACID] yielded an IC50 [1] of 5.02 mM.

With `C=C(CC(=O)O)C(=O)O` [ITACONATE] the Activity [2] was 100%, the Kd [3] was > 0.5 mM and the Activity [4] was “Active”. The Kd [5] was > 0.5 mM, the Activity [6] was “Active” and the Activity [7] was “Active”. For the same molecule, the IC50 [1] was 0.42 mM, the Kd [8] was 0.123 mM and the Activity [9] was “inactive”. For the same molecule, the Activity [10] was 100%, the Activity [11] was 50% and the Kd [12] was 0.112 mM. The Activity [13] was “inactive”.
